Test results published in ChEMBL document CHEMBL1145044, “Novel cationic transport agents for oligonucleotide delivery into primary leukemic cells” (J Med Chem, 2003).

How the values were obtained:
[1] = Relative uptake of ODN in BM2 cells incubated with 0.25 uMol/L of P32-labeled v-myb antisense ODN for 2 hr at a concentration of 2.5 uMol/L; format: functional, Gallus gallus
Summary of the method: (§1)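 Cells were seeded at 1 × 10^6 per well in medium with 10% serum one day ahead. 0.25 µM ³²P-end-labeled v-myb antisense ODN was complexed with agent (final 2.5 µM) in serum-free medium for 30 min at room temperature. Cells were then exposed for 2 h at 37 °C or 41 °C depending on cell type. Membrane-bound ODN was stripped by acid-salt elution. Cells were lysed in proteinase K buffer and counted by liquid scintillation. Uptake is relative to free ODN, mean of ≥3 independent experiments.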

[2] = Cytotoxicity for relative cell viability compared to untreated control in CEF cells by MTT assay; format: functional, cell-based, Gallus gallus
[3] = Cytotoxicity for relative cell viability compared to untreated control in Primary leukemic cells(PLC) by MTT assay; format: functional, cell-based, Gallus gallus
Summary of the method: (§2)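 MTT reduction by cells exposed to transport agent alone, expressed relative to untreated control cells (100%). The value reported is the agent concentration at which relative viability falls to 50%.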

[4] = Relative uptake of ODN in Primary leukemic cells(PLC) incubated with 0.25 uMol/L of P32-labeled v-myb antisense ODN for 2 hr at a concentration of 2.5 uMol/L; format: functional, Gallus gallus; summary of the method: as §1
[5] = Cytotoxicity for relative cell viability compared to untreated control in BM2 cells by MTT assay; format: functional, cell-based, Gallus gallus; summary of the method: as §2
[6] = Apparent association constant was determined; format: ADME

K ass [6] [M⁻¹]	SMILES	Relative ODN uptake [1]	IC50 [2] [uM l-1]	IC50 [3] [uM l-1]	Relative ODN uptake [4]	IC50 [5] [uM l-1]
	C[n+]1ccc(-c2c3nc(c(-c4cc[n+](C)cc4)c4ccc([nH]4)c(-c4cc[n+](C)cc4)c4ccc([nH]4)c(-c4cc[n+](C)cc4)c4nc2C=C4)C=C3)cc1 [TMPYP4]	3.8	15	> 20	1.2	
	Cl.Cl.Cl.Cl.O=C(NCC1CCN2CCC(CO)N=C2N1)c1ccc(-c2c3nc(c(-c4ccc(C(=O)NCC5CCN6CCC(CO)N=C6N5)cc4)c4ccc([nH]4)c(-c4ccc(C(=O)NCC5CCN6CCC(CO)N=C6N5)cc4)c4ccc([nH]4)c(-c4ccc(C(=O)NCC5CCN6CCC(CO)N=C6N5)cc4)c4nc2C=C4)C=C3)cc1 (configuration not stated)		15	> 20	13.4	15
	C[N+](C)(C)Cc1ccc(-c2c3nc(c(-c4ccc(C[N+](C)(C)C)cc4)c4ccc([nH]4)c(-c4ccc(C[N+](C)(C)C)cc4)c4ccc([nH]4)c(-c4ccc(C[N+](C)(C)C)cc4)c4nc2C=C4)C=C3)cc1.[Cl-].[Cl-].[Cl-].[Cl-]	2.5	10	12	4.2	10
268000	I.I.I.I.O=C(NCCNC1=NCCCN1)c1ccc(-c2c3nc(c(-c4ccc(C(=O)NCCNC5=NCCCN5)cc4)c4ccc([nH]4)c(-c4ccc(C(=O)NCCNC5=NCCCN5)cc4)c4ccc([nH]4)c(-c4ccc(C(=O)NCCNC5=NCCCN5)cc4)c4nc2C=C4)C=C3)cc1	10.8	> 20	> 20	43.2	> 20
2.2e+06	Cc1ccc(-c2c3nc(c(-c4ccc(C[N+](C)(C)C)cc4)c4ccc([nH]4)c(-c4ccc(C)cc4)c4ccc([nH]4)c(-c4ccc(C[N+](C)(C)C)cc4)c4nc2C=C4)C=C3)cc1.[Cl-].[Cl-]	16.7	> 20	> 20	67.5	> 20
	CCc1c(C(=O)NC(=N)N)[nH]c(Cc2[nH]c(C(=O)NC(=N)N)c(CC)c2C)c1C.Cl.Cl	1.3	15	> 20	1.8	> 10
	I.NCCNC1=NCCCN1	5.1	20	> 20	3.2	
	CCC1=C(C)C2=N/C1=C\c1[nH]c(c(CCC(=O)N(C)CC(O)C(O)C(O)C(O)CO)c1C)/C=c1\[nH]/c(c(CC)c1CC)=C\c1[nH]c(c(C)c1CCC(=O)N(C)CC(O)C(O)C(O)C(O)CO)/C=C1\N=C(C2)C(C)=C1CC (configuration not stated)		10	4.2	9.1	10
	CCC1=C(C)C2=N/C1=C\c1[nH]c(c(CCC(=O)NCCc3c[nH]cn3)c1C)/C=c1\[nH]/c(c(CC)c1CC)=C\c1[nH]c(c(C)c1CCC(=O)NCCc1c[nH]cn1)/C=C1\N=C(C2)C(C)=C1CC		8.5	8.5	2.1	
	Br.OC[C@@H]1CCN2CC[C@@H](CO)NC2N1	2.5		8.5	0.77	
	CCC1=C(C)C2=N/C1=C\c1[nH]c(c(CCC(=O)NCCOCCOCCN)c1C)/C=c1\[nH]/c(c(CC)c1CC)=C\c1[nH]c(c(C)c1CCC(=O)NCCOCCOCCN)/C=C1\N=C(C2)C(C)=C1CC		10	14	4.4	
